In one assay the test system is HepG2. Briefly: cells. Conditions: Homo sapiens, HepG2, 72 h. The format is functional, cell-based.
Assay [1] deals with Nicotinamide phosphoribosyltransferase (Homo sapiens, UniProt P43490). Briefly: Inhibition of human recombinant NAMPT using NAM as substrate preincubated for 5 mins followed by substrate addition measured after 15 mins by fluorescence assay.
The next assay relates to MDA-MB-231. The assay is described as follows: cells. It is filed as functional, cell-based. Conditions: Homo sapiens, MDA-MB-231, 72 h.
The next assay deals with Histone deacetylase 1 (Homo sapiens, UniProt Q13547). Briefly: Inhibition of human recombinant HDAC1 (1 to 482 residues) expressed in Baculovirus using Ac-Leu-Gly-Lys(Ac)-AMC as substrate preincubated for 5 mins followed by substrate addition measured after 30 mins by fluorescence assay.
Histone deacetylase 1, sequence (Q13547 whole entry, the tested form may be a part): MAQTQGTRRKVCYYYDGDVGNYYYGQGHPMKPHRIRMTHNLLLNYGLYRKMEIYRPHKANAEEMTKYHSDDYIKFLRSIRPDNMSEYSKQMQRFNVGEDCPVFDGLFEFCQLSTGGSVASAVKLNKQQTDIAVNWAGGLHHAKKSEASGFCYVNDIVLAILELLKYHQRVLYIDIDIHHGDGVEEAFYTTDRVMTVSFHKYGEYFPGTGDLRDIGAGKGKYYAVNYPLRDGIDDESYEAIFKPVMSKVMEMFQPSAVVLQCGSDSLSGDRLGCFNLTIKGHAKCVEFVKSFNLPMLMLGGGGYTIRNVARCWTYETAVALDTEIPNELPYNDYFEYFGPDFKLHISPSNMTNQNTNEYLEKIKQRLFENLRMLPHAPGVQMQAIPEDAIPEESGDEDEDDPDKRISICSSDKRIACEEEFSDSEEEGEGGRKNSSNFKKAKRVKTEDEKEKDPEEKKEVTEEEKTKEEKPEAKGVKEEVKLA
For assay [2], the system named is HCT-116. The assay is described as follows: cells. It is filed as functional, cell-based. The note with it: Homo sapiens, HCT-116, 72 h.
Assay [3] relates to HCT-116. Briefly: Induction of apoptosis in human HCT116 cells assessed as necrotic cells at 5 uM after 72 hrs by Annexin V-FITC/propidium iodide staining-based flow cytometric analysis (reference value: 1.25%). The format is functional. The gist of the method:
(§1)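 HCT116 cells seeded at 5×10^5 cells/mL in six-well plates, treated at 5 μM for 72 h alongside vehicle. Cells trypsinized, washed twice in cold PBS, and resuspended in 1× binding buffer. Stained with annexin V-FITC 15 min at room temperature, then PI 15 min in dark, then flow cytometry.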
(Flow cytometry measures light scatter and fluorescence of single cells or particles in a stream.)

Assay [4] concerns HCT-116. The assay is described as follows: Induction of apoptosis in human HCT116 cells assessed as late apoptotic cells at 5 uM after 72 hrs by Annexin V-FITC/propidium iodide staining-based flow cytometric analysis (reference value: 3.33%). The format is functional. A digest of the protocol:
as §1

Assay [5] relates to HCT-116. Briefly: Induction of apoptosis in human HCT116 cells assessed as early apoptotic cells at 5 uM after 72 hrs by Annexin V-FITC/propidium iodide staining-based flow cytometric analysis (reference value: 7.82%). The format is functional. A digest of the protocol: as §1

Nicotinamide phosphoribosyltransferase, sequence (P43490 whole entry): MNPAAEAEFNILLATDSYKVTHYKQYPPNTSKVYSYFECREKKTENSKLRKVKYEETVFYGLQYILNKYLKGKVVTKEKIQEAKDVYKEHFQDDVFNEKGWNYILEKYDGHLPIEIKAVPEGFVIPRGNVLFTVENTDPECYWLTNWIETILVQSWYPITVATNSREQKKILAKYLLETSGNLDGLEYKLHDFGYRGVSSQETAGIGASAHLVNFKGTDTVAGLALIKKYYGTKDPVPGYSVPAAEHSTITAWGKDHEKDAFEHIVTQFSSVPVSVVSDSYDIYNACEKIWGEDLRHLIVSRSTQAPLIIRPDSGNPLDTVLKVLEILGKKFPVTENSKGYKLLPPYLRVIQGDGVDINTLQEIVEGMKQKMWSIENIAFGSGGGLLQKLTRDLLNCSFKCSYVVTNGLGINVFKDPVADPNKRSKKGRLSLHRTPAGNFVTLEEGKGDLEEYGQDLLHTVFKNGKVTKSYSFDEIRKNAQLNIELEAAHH

For `Nc1ccccc1NC(=O)c1ccc(NC(=O)NCc2ccc(F)nc2)cc1`, the IC50 (commonly the concentration that gives 50% inhibition) in the assay with HepG2 is 13 µM; in assay [1] it was greater than 2 µM; in the assay on MDA-MB-231 it was 91 µM; on Histone deacetylase 1 it was 0.28 µM; in the assay with HCT-116 [2] it was 14 µM.
The corresponding values for `Nc1ccccc1NC(=O)c1ccc(NC(=S)NCc2cccc(F)c2)cc1` are 2.9 µM, greater than 2 µM, 74 µM, 0.17 µM and 5.9 µM.
With `Nc1ccccc1NC(=O)c1ccc(CNC(=O)c2cc3cccnc3[nH]2)cc1`, the IC50 was 6.1 µM with HepG2; greater than 2 µM in assay [1]; greater than 100 µM in the assay on MDA-MB-231; 0.033 µM at Histone deacetylase 1; 10 µM in the assay with HCT-116 [2].
Take `Nc1ccccc1NC(=O)c1ccc(CNC(=O)c2cc3cnccc3[nH]2)cc1`: the IC50 is 1.7 µM in the assay on HepG2; greater than 2 µM in assay [1]; 48 µM with MDA-MB-231; 0.084 µM on Histone deacetylase 1; 4 µM with HCT-116 [2].
The corresponding values for `Nc1ccccc1NC(=O)c1ccc(CCn2cc(-c3cccnc3)nn2)cc1` are 3.2 µM, 0.19 µM, 41 µM, 0.18 µM and 5.5 µM.
The corresponding values for `Nc1ccccc1NC(=O)c1ccc(CNC(=O)c2ccc3cn[nH]c3c2)cc1` are 23 µM, greater than 2 µM, 98 µM, 0.24 µM and 18 µM.
The corresponding values for `Nc1ccccc1NC(=O)c1ccc(NC(=O)NCc2cccnc2)cc1` are 5.1 µM, 0.55 µM, greater than 100 µM, 0.22 µM and 9.4 µM.
In the case of `CC(C)(C)OC(=O)Nc1ccc(CNC(=O)Nc2ccc(C(=O)Nc3ccccc3N)cc2)cn1`, the IC50 in the assay with HepG2 was 100 µM; in assay [1], greater than 2 µM; with MDA-MB-231, greater than 100 µM; on Histone deacetylase 1, 3.3 µM; in the assay on HCT-116 [2], 100 µM.
Turning to `Nc1ccc(CNC(=S)Nc2ccc(C(=O)Nc3ccccc3N)cc2)cn1`, the IC50 was 14 µM with HepG2; greater than 2 µM in assay [1]; greater than 100 µM in the assay on MDA-MB-231; 0.2 µM on Histone deacetylase 1; 27 µM in the assay with HCT-116 [2].
Turning to `Cc1ccc(CNC(=S)Nc2ccc(C(=O)Nc3ccccc3N)cc2)cn1`, the half-inhibitory concentration (IC50) with HepG2 was 11 µM; in assay [1], greater than 2 µM; in the assay with MDA-MB-231, 63 µM; on Histone deacetylase 1, 0.26 µM; with HCT-116 [2] it was 11 µM.
For the compound `Nc1ccccc1NC(=O)c1ccc(CNC(=O)c2ccn3ccnc3c2)cc1`, the IC50 is 5.5 µM in the assay with HepG2; greater than 2 µM in assay [1]; 46 µM with MDA-MB-231; 0.087 µM on Histone deacetylase 1; 1.8 µM in the assay on HCT-116 [2].
The corresponding values for `Nc1ccccc1NC(=O)c1ccc(NC(=S)NCc2ccc(F)nc2)cc1` are 5.2 µM, greater than 2 µM, 81 µM, 0.37 µM and 10 µM.
As to `Nc1ccc(CNC(=O)Nc2ccc(C(=O)Nc3ccccc3N)cc2)cn1`, the IC50 with HepG2 is 3.1 µM; in assay [1], greater than 2 µM; with MDA-MB-231, greater than 100 µM; on Histone deacetylase 1 it was 0.33 µM; with HCT-116 [2] it was 7.3 µM.
For `Nc1ccccc1NC(=O)c1ccc(CNC(=O)c2ccc3cncn3c2)cc1`, the IC50 with HepG2 was 3.4 µM; in assay [1], greater than 2 µM; in the assay with MDA-MB-231 it was 54 µM; on Histone deacetylase 1 it was 0.093 µM; in the assay with HCT-116 [2] it was 7.4 µM.
The corresponding values for `Nc1ccccc1NC(=O)c1ccc(NC(=O)/C=C/c2cccnc2)cc1` are 2.7 µM, 0.23 µM, greater than 100 µM, 0.62 µM and 48 µM.
The corresponding values for `Nc1ccccc1NC(=O)c1ccc(NC(=S)NCc2cncc(F)c2)cc1` are 13 µM, greater than 2 µM, 85 µM, 0.44 µM and 15 µM.
The corresponding values for `Nc1ccccc1NC(=O)c1ccc(NC(=O)NCc2ccc(Cl)nc2)cc1` are 2.4 µM, greater than 2 µM, 34 µM, 0.021 µM and 5.2 µM.
As for `Nc1ccccc1NC(=O)c1ccc(NC(=S)NCc2ccccc2F)cc1`, the IC50 was 5.4 µM with HepG2; greater than 2 µM in assay [1]; greater than 100 µM in the assay with MDA-MB-231; 0.3 µM on Histone deacetylase 1; 6.3 µM in the assay with HCT-116 [2].
The corresponding values for `Nc1cccc(CNC(=S)Nc2ccc(C(=O)Nc3ccccc3N)cc2)c1` are 3.3 µM, greater than 2 µM, greater than 100 µM, 0.22 µM and 2.8 µM.
The corresponding values for `Nc1ccccc1NC(=O)c1ccc(NC(=O)/C(Cl)=C(\Cl)c2cccnc2)cc1` are 0.56 µM, greater than 2 µM, 13 µM, 0.67 µM and 2.4 µM.
Turning to `O=S(=O)(c1ccc(NC(=S)NCc2cccnc2)cc1)N1CCCCC1`, the IC50 is 5.3 µM in the assay with HepG2, greater than 10 µM on Histone deacetylase 1 and 41 µM in the assay with HCT-116 [2]. Besides, the Activity in the assay on HCT-116 [3] came to 1.62%; in the assay on HCT-116 [4], 11.4%; in the assay with HCT-116 [5], 29.11%.
Take `Nc1ccccc1NC(=O)c1ccc(NC(=S)NCc2cccc(Cl)c2)cc1`: the IC50 in the assay with HepG2 is 2.6 µM; in assay [1], greater than 2 µM; with MDA-MB-231, 92 µM; on Histone deacetylase 1, 0.18 µM; with HCT-116 [2], 5.9 µM.
For `Nc1ccccc1NC(=O)c1ccc(CNC(=O)c2cc3cnccc3s2)cc1`, the IC50 in the assay with HepG2 was 0.38 µM; in assay [1] it was greater than 2 µM; in the assay with MDA-MB-231, 40 µM; on Histone deacetylase 1, 0.083 µM; with HCT-116 [2], 3 µM.
The corresponding values for `Nc1ccccc1NC(=O)c1ccc(NC(=S)NCc2ccc(F)cc2)cc1` are 8.8 µM, greater than 2 µM, greater than 100 µM, 0.3 µM and 15 µM.
The corresponding values for `Nc1ccccc1NC(=O)c1ccc(NC(=S)NCc2nc3ccccc3[nH]2)cc1` are 31 µM, greater than 2 µM, greater than 100 µM, 0.046 µM and 22 µM.
For the compound `CC(=O)Nc1ccc(C(=O)Nc2ccccc2N)cc1` [TACEDINALINE], the IC50 is 10 µM in the assay on HepG2, greater than 2 µM in assay [1] and 10 µM with HCT-116 [2]. Further, the Activity with HCT-116 [3] was 3.71%; in the assay on HCT-116 [4], 20.75%; with HCT-116 [5] it was 10.81%.
As for `Nc1ccccc1NC(=O)c1ccc(NC(=S)NCc2cncc(Br)c2)cc1`, the IC50 is 7.5 µM with HepG2; greater than 2 µM in assay [1]; 39 µM in the assay with MDA-MB-231; 0.35 µM at Histone deacetylase 1; 9.2 µM in the assay on HCT-116 [2].
The corresponding values for `Nc1ccccc1NC(=O)c1ccc(Cn2cc(-c3ccc(NC(=O)NCc4cccnc4)cc3)nn2)cc1` are 8.1 µM, 0.018 µM, greater than 100 µM, 0.041 µM and greater than 100 µM.
The corresponding values for `Nc1ccccc1NC(=O)c1ccc(NC(=S)NCc2ccc(Cl)nc2)cc1` are 19 µM, greater than 2 µM, 42 µM, 0.25 µM and 6.1 µM.
The corresponding values for `Nc1ccccc1NC(=O)c1ccc(NC(=S)NCc2ccc3c(c2)OCO3)cc1` are 5.1 µM, greater than 2 µM, greater than 100 µM, 0.1 µM and 8.4 µM.
As to `Nc1ccccc1NC(=O)c1ccc(CNC(=O)c2cc3ccncc3[nH]2)cc1`, the IC50 in the assay on HepG2 is 4.7 µM; in assay [1], greater than 2 µM; with MDA-MB-231 it was 41 µM; on Histone deacetylase 1, 0.071 µM; in the assay on HCT-116 [2], 3.3 µM.
